Results reported in ChEMBL document CHEMBL1926517, “C-terminal tetrapeptides inhibit Aβ42-induced neurotoxicity primarily through specific interaction at the N-terminus of Aβ42” (J Med Chem, 2011).
pIC50: −log10 of the molar value. Calls of active or inactive are those of the source. No cut-off for these calls is given here. Residues, ends and D or L forms follow the SMILES beside them.

Experiments:
[1] = system: PC-12; assay: Neuroprotective activity in rat PC12 cells assessed as inhibition of amyloid-beta (1 to 42)-induced cell death after 24 hrs by MTT assay; assay type: functional, cell-based; details: for pIC50: PC-12, 24 h
How it was run: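 NGF-differentiated PC-12 cells (100 ng/mL, 48 h) were given 10 μM Aβ42 plus peptide at 1:1, 1:2, 1:5 and 1:10 ratios for 24 h, and read by MTT. Viability was scaled to 1 μM staurosporine full kill (100% loss), with NaOH-matched vehicle and medium as negative controls. IC50 from dose–response, ≥3 independent experiments × 6 replicates, mean ± SEM.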

[2] = system: PC-12; assay: Neuroprotective activity in rat PC12 cells assessed as inhibition of amyloid-beta (1 to 42)-induced cell death after 24 hrs by LDH release assay; assay type: functional, cell-based; details: PC-12, 24 h
How it was run: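 PC-12 cells were differentiated with NGF (100 ng/mL, 48 h), then exposed to Aβ42 alone or Aβ42:peptide mixtures at 1:1, 1:2, 1:5 and 1:10 ratios. Cell death was measured by LDH release (membrane integrity kit). IC50 was taken from the dose–response, ≥3 independent experiments with 6 replicates each, mean ± SEM.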

[3] = system: PC-12; assay: Neuroprotective activity in rat PC12 cells assessed as inhibition of staurosporine-induced cell death after 24 hrs by MTT assay; assay type: functional, cell-based
How it was run: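 Differentiated PC-12 cells (NGF 100 ng/mL, 48 h) exposed to 0.2 μM staurosporine, with or without varying tetrapeptide concentrations, for 24 h. Viability was read by MTT. Mean ± SEM, ≥3 independent experiments with 5 replicates per point.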

[4] = system: PC-12; assay: Neuroprotective activity in rat PC12 cells assessed as inhibition of alpha-synuclein-induced cell death after 24 hrs by MTT assay; assay type: functional, cell-based
How it was run: (§1)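 NGF-differentiated PC-12 cells (100 ng/mL, 48 h) treated 24 h with α-synuclein (15 μM) or alamethicin (4 μM), alone or with a range of tetrapeptide concentrations. MTT read-out. Mean ± SEM of ≥3 independent experiments, 5 replicates per point.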

[5] = system: PC-12; assay: Neuroprotective activity in rat PC12 cells assessed as inhibition of alamethicin-induced cell death after 24 hrs by MTT assay; assay type: functional, cell-based; how it was run: as §1
[6] = Binding affinity to amyloid beta (1 to 42) Try residue at position 1 assessed as change in fluorescence intensity
How it was run: (§2)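 HFIP-pretreated Aβ42 or its Y-substituted analogue (5 μM nominal) was mixed with tetrapeptide (50 μM nominal), taken up in 60 mM NaOH (10% of volume), then diluted with 10 mM sodium phosphate pH 7.4 and spun briefly. Exact concentrations were set afterwards by AAA. Read-out: excitation 280 nm, emission 290–400 nm at 22°C, ≥10 immediate scans. Buffer-subtracted area per micromole was normalized to the analogue alone. Four independent experiments.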

[7] = Binding affinity to amyloid beta (1 to 42) Try residue at position 20 assessed as change in fluorescence intensity
How it was run: (§3)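 Aβ42 or Y-substituted analogue (5 μM final) mixed with tetrapeptide (50 μM final), HFIP-pretreated, dissolved in 60 mM NaOH (10% of volume) then diluted in 10 mM sodium phosphate pH 7.4. Spun 5,000 g 1 min, concentration confirmed post facto by AAA. Excitation 280 nm, emission 290–400 nm, 22°C, ≥10 scans of ~1 min right after preparation. Buffer subtracted, area under curve normalized to peptide alone. Four independent experiments, mean ± SEM.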

[8] = Binding affinity to amyloid beta (1 to 42) Try residue at position 30 assessed as change in fluorescence intensity; how it was run: as §3
[9] = Binding affinity to amyloid beta (1 to 42) Try residue at position 1 assessed as change in fluorescence intensity using C-terminus acetylated compound; how it was run: as §2
[10] = Binding affinity to amyloid beta (1 to 42) Try residue at position 1 assessed as change in fluorescence intensity using N-terminus amidated compound; how it was run: as §2
[11] = Binding affinity to amyloid beta (1 to 42) Try residue at position 42 assessed as change in fluorescence intensity; how it was run: as §3
[12] = Binding affinity to amyloid beta (1 to 42) Try residue at position 30 assessed as change in fluorescence intensity using N-terminus amidated compound; how it was run: as §2
[13] = Binding affinity to wild type amyloid beta (1 to 42) assessed as change in fluorescence intensity; how it was run: as §3
[14] = Binding affinity to amyloid beta (1 to 42) assessed as change in fluorescence intensity using C-terminus acetylated compound; how it was run: as §2
[15] = system: PC-12; assay: Neuroprotective activity in rat PC12 cells assessed as inhibition of staurosporine-induced cell death after 24 hrs by MTT assay
[16] = Cytotoxicity against rat PC12 cells assessed as cell viability at 1 uM after 24 hrs by MTT assay; assay type: cell-based, PC-12; details: read-out: Activity

CC[C@H](C)[C@H](NC(=O)[C@H](C)NC(=O)[C@@H](N)C(C)C)C(=O)N[C@@H](C)C(=O)O (H-VAIA-OH)
Activity [1]: Dose-dependent effect
pIC50 [1]: 4.82
pIC50 [2]: 4.85

CC[C@H](C)[C@H](NC(=O)[C@H](C)N)C(=O)N[C@H](C(=O)N[C@H](C(N)=O)C(C)C)C(C)C (H-AIVV-NH2)
Activity [1]: Dose-dependent effect

CC[C@H](C)[C@H](NC(=O)[C@@H](NC(=O)[C@@H](N)C(C)C)C(C)C)C(=O)N[C@@H](C)C(=O)O
Activity [1]: Dose-dependent effect
pIC50 [1]: 4.68
Activity [3]: inactive
Activity [4]: inactive
Activity [5]: inactive
Flu intensity [6]: 117%
Activity [7]: inactive
Activity [8]: inactive
Flu intensity [9]: 48%
Flu intensity [10]: 62%
Activity [11]: inactive
Flu intensity [12]: 24%
Activity [13]: inactive
Flu intensity [14]: 19%
Activity [15]: inactive

CC[C@H](C)[C@H](NC(=O)[C@@H](NC(=O)[C@@H](N)C(C)C)C(C)C)C(=O)N[C@@H](C)C(N)=O (H-VVIA-NH2)
Activity [1]: Dose-dependent effect
pIC50 [1]: 4.55
pIC50 [2]: 4.52

CN[C@@H]1C[C@H]2O[C@@](C)([C@@H]1OC)n1c3ccccc3c3c4c(c5c6ccccc6n2c5c31)C(=O)NC4 [STAUROSPORINE]
viability at 24 h, 1 µM [16]: 100%

CC[C@H](C)[C@H](NC(=O)[C@H](C)N)C(=O)N[C@H](C(=O)N[C@H](C(=O)O)C(C)C)C(C)C (H-AIVV-OH)
Activity [1]: Dose-dependent effect

CC[C@H](C)[C@H](NC(=O)[C@@H](NC(=O)[C@H](C)N)C(C)C)C(=O)N[C@@H](C)C(=O)O (H-AVIA-OH)
Activity [1]: Dose-dependent effect
pIC50 [1]: 4.28
pIC50 [2]: 4.66
